Laboratory results taken from ChEMBL document CHEMBL4002610, “Design, synthesis and biological activity evaluation of novel 2,6-difluorobenzamide derivatives through FtsZ inhibition” (2017).
Values after ≈ are worked out from the molar mass of the structure shown. Active and inactive are the calls of the source. The calls are words filed in the database; no cut-off is given here.

How the values were obtained:
Streptococcus pyogenes = assay: Antibacterial activity against penicillin-susceptible Streptococcus pyogenes after 24 hrs by broth microdilution method; assay type: functional
How it was run: (§1)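 MIC by standard broth microdilution per NCCLS guidance. Strain panel: B. subtilis ATCC9372 and S. aureus ATCC25923 as standard susceptible strains, S. aureus ATCC29213 as […], S. pyogenes PS as penicillin-susceptible, S. pneumoniae ATCC49619 as standard susceptible, alongside Gram-negative strains.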

Bacillus subtilis [1] = assay: Inhibition of FtsZ in Bacillus subtilis ATCC 9372 assessed as decrease in cell division by measuring cell morphology at 2048 to 4096 ug/ml after 5 hrs by phase-contrast light microscopy
[2] = test system: Escherichia coli ATCC 25922; assay: Inhibition of FtsZ in Escherichia coli ATCC 25922 assessed as decrease in cell division by measuring lowest compound concentration at which bacterial filamentation is observed after 5 hrs by phase-contrast light microscopy
How it was run: (§2)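 Cell division inhibition scored by cell morphology under phase-contrast light microscopy. B. subtilis ATCC9372, E. coli ATCC25922 and S. aureus ATCC25923 were exposed to compound. The lowest concentration giving filamentation (B. subtilis, E. coli) or ballooning (S. aureus) was recorded as the cell division inhibitory concentration.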

Staphylococcus aureus [3] = assay: Antibacterial activity against Staphylococcus aureus ATCC 25923 after 24 hrs by broth microdilution method; assay type: functional; settings: ATCC 25923, 24 h; how it was run: as §1
Staphylococcus aureus [4] = assay: Antibacterial activity against penicillin-resistant Staphylococcus aureus clinical isolate after 24 hrs by broth microdilution method; assay type: functional
Staphylococcus aureus [5] = assay: Antibacterial activity against Staphylococcus aureus ATCC 29213 after 24 hrs by broth microdilution method; assay type: functional; settings: ATCC 29213, 24 h; how it was run: as §1
Pseudomonas aeruginosa = assay: Antibacterial activity against Pseudomonas aeruginosa ATCC 27853 after 24 hrs by broth microdilution method; assay type: functional; settings: ATCC 27853, 24 h; how it was run: as §1
Escherichia coli = assay: Antibacterial activity against Escherichia coli ATCC 25922 after 24 hrs by broth microdilution method; assay type: functional; settings: ATCC 25922, 24 h; how it was run: as §1
Streptococcus pneumoniae = assay: Antibacterial activity against Streptococcus pneumoniae ATCC 49619 after 24 hrs by broth microdilution method; assay type: functional; settings: ATCC 49619, 24 h; how it was run: as §1
Bacillus subtilis [6] = assay: Antibacterial activity against Bacillus subtilis ATCC 9372 after 24 hrs by broth microdilution method; assay type: functional; settings: ATCC 9372, 24 h; how it was run: as §1
[7] = molecular target: T1, Cell division protein FtsZ (Staphylococcus aureus) (UniProt P0A031); assay: Inhibition of FtsZ in Staphylococcus aureus ATCC 25923 assessed as decrease in cell division by measuring lowest compound concentration at which bacterial ballooning is observed after 5 hrs by phase-contrast light microscopy; how it was run: as §2
T1 sequence (whole entry): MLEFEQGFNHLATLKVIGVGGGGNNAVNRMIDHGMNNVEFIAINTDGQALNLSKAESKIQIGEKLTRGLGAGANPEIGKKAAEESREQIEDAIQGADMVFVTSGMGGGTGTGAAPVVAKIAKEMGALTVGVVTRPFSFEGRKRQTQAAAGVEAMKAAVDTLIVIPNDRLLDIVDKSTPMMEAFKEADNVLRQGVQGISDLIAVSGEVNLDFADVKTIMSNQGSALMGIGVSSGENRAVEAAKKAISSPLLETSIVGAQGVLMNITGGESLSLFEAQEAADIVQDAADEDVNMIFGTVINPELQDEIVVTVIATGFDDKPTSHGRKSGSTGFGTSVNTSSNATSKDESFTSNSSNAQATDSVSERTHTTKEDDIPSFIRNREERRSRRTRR

[8] = molecular target: T1, Cell division protein FtsZ (Staphylococcus aureus); assay: Inhibition of FtsZ in Staphylococcus aureus ATCC 25923 assessed as decrease in cell division by measuring cell morphology at 2048 to 4096 ug/ml after 5 hrs by phase-contrast light microscopy
Bacillus subtilis [9] = assay: Inhibition of FtsZ in Bacillus subtilis ATCC 9372 assessed as decrease in cell division by measuring lowest compound concentration at which bacterial filamentation is observed after 5 hrs by phase-contrast light microscopy; how it was run: as §2

Row | Compound | MIC (Streptococcus pyogenes) [µg/mL] | inhibition (Bacillus subtilis [1]) | INH [2] [µg/mL] | MIC (Staphylococcus aureus [3]) [µg/mL] | MIC (Staphylococcus aureus [4]) [µg/mL] | MIC (Staphylococcus aureus [5]) [µg/mL] | MIC (Pseudomonas aeruginosa) [µg/mL] | MIC (Escherichia coli) [µg/mL] | MIC (Streptococcus pneumoniae) [µg/mL] | MIC (Bacillus subtilis [6]) [µg/mL] | INH [7] [µg/mL] | inhibition [8] | INH (Bacillus subtilis [9]) [µg/mL]
1 | NC(=O)c1c(F)ccc(OCc2nc3ccccc3[nH]2)c1F | 1020 (≈ 3380 µM) | inactive | 128 | 1020 (≈ 3380 µM) | 1020 (≈ 3380 µM) | 512 (≈ 1690 µM) | 256 (≈ 844 µM) | 256 (≈ 844 µM) | 256 (≈ 844 µM) | 1020 (≈ 3380 µM) | 512 | – | –
2 | NC(=O)c1c(F)ccc(OCCCCCn2cnc3ccccc32)c1F | 1020 (≈ 2850 µM) | inactive | 512 | 512 (≈ 1420 µM) | 512 (≈ 1420 µM) | 512 (≈ 1420 µM) | 512 (≈ 1420 µM) | 1020 (≈ 2850 µM) | 512 (≈ 1420 µM) | 512 (≈ 1420 µM) | – | inactive | –
3 | NC(=O)c1c(F)ccc(OCCCCCCn2cnc3cc([N+](=O)[O-])ccc32)c1F | 512 (≈ 1220 µM) | – | 256 | 1020 (≈ 2450 µM) | 1020 (≈ 2450 µM) | 512 (≈ 1220 µM) | 512 (≈ 1220 µM) | 512 (≈ 1220 µM) | 256 (≈ 612 µM) | 1020 (≈ 2450 µM) | – | inactive | 64
4 | NC(=O)c1c(F)ccc(OCCCCn2cnc3cc([N+](=O)[O-])ccc32)c1F | 256 (≈ 656 µM) | inactive | 256 | 1020 (≈ 2620 µM) | 512 (≈ 1310 µM) | 256 (≈ 656 µM) | 512 (≈ 1310 µM) | 512 (≈ 1310 µM) | 128 (≈ 328 µM) | 64 (≈ 164 µM) | 512 | inactive | –
5 | NC(=O)c1c(F)ccc(OCCn2cnc3ccccc32)c1F | 1020 (≈ 3230 µM) | inactive | 256 | 1020 (≈ 3230 µM) | 1020 (≈ 3230 µM) | 512 (≈ 1610 µM) | 1020 (≈ 3230 µM) | 512 (≈ 1610 µM) | 512 (≈ 1610 µM) | 1020 (≈ 3230 µM) | – | inactive | –
6 | NC(=O)c1c(F)ccc(OCCCCn2cnc3ccccc32)c1F | 1020 (≈ 2970 µM) | inactive | 512 | 1020 (≈ 2970 µM) | 1020 (≈ 2970 µM) | 512 (≈ 1480 µM) | 512 (≈ 1480 µM) | 1020 (≈ 2970 µM) | 512 (≈ 1480 µM) | 512 (≈ 1480 µM) | – | inactive | –
